Reference: ChEMBL document CHEMBL1152729, “Ceramides: branched alkyl chains in the sphingolipid siblings of diacylglycerol improve biological potency” (Bioorg Med Chem, 2009)

What was measured:
SUP-T1 [1] = test: Cytotoxicity against human SupT1 cells after 24 hrs by CellTiter-Blue assay; type: functional, cell-based
How it was run: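 SupT1 cells cultured in RPMI with 10% FBS and penicillin-streptomycin, then incubated 24 h with serially diluted compound from 50 mM DMSO stocks. CellTiter-Blue resazurin reduction was read at 560/590 nm and normalized to the no-drug control as percent viability. IC50s came from the fitted dose-response curve of each experiment and were averaged over three experiments ± SD.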

MDA-MB-231 = test: Cytotoxicity against human MDA-MB-231 cells after 24 hrs by CellTiter-Blue assay; type: functional, cell-based; conditions: MDA-MB-231, 24 h
How it was run: (§1)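 MCF-7 or MDA-MB231 cells kept in DMEM with 10% FBS and penicillin-streptomycin. The cells were exposed for 24 h to serial dilutions of compound, diluted in medium at 37 °C from 50 mM DMSO stocks. Viability was read by resazurin-to-resorufin fluorescence at 560/590 nm ex/em and normalized to the no-drug control. Dose-response fits gave IC50s, averaged over three experiments ± SD.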

SK-BR-3 = test: Cytotoxicity against human SKBR3 cells after 24 hrs by CellTiter-Blue assay; type: functional, cell-based; conditions: SK-BR-3, 24 h
How it was run: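 SKBR3 breast cancer cells grown in DMEM with 10% FBS and penicillin-streptomycin. The cells were treated for 24 h with serial compound dilutions made in 37 °C medium from 50 mM DMSO stocks. Resorufin fluorescence (560/590 nm ex/em) was expressed as percent of the untreated control. Curve fitting gave IC50s, with the mean of three repeats ± SD.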

SUP-T1 [2] = test: Induction of early apoptosis in human SupT1 cells after 24 hrs using annexin V-FITC staining by FACS; type: functional, cell-based
How it was run: (§2)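 SupT1 cells treated for 24 h at different compound concentrations, then harvested and washed in PBS. Phosphatidylserine exposure was detected by Annexin V-FITC staining and flow cytometry. Brightly stained cells were counted as apoptotic.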

SUP-T1 [3] = test: Induction of apoptosis in human SupT1 cells at 25 uM after 24 hrs using DiOC6 staining by FACS; type: functional
How it was run: (§3)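 SupT1 cells exposed to varying compound concentrations for 24 h, then collected and PBS-washed. Mitochondrial depolarization was detected by 10 μM DiOC6 staining and flow cytometry. Cells with reduced DiOC6 staining were gated as apoptotic.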

MCF7 = test: Cytotoxicity against human MCF7 cells after 24 hrs by CellTiter-Blue assay; type: functional, cell-based; conditions: MCF7, 24 h; how it was run: as §1
SUP-T1 [4] = test: Induction of early apoptosis in human SupT1 cells at 25 uM after 24 hrs using annexin V-FITC staining by FACS; type: functional; how it was run: as §2
NHDF = test: Cytotoxicity against NHDF after 24 hrs by CellTiter-Blue assay; type: cell-based; conditions: Homo sapiens
How it was run: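 Normal human dermal fibroblasts grown in fibroblast medium and treated for 24 h with serial compound dilutions. Viability was measured by resorufin fluorescence (560/590 nm ex/em) as percent of the no-drug control. IC50 was taken from the dose-response fit as a single determination.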

SUP-T1 [5] = test: Induction of apoptosis in human SupT1 cells after 24 hrs using DiOC6 staining by FACS; type: functional, cell-based; how it was run: as §3
SUP-T1 [6] = test: Induction of apoptosis in human SupT1 cells at 50 uM after 24 hrs using DiOC6 staining by FACS; type: functional; how it was run: as §3
SUP-T1 [7] = test: Induction of early apoptosis in human SupT1 cells at 50 uM after 24 hrs using annexin V-FITC staining by FACS; type: functional; how it was run: as §2

Structure (SMILES)	IC50 (SUP-T1 [1]; Homo sapiens, SUP-T1, 24 h)	IC50 (MDA-MB-231)	IC50 (SK-BR-3)	Activity (SUP-T1 [2])	IC50 (MCF7)	IC50 (NHDF)	Activity (SUP-T1 [5])	other results
CCCCCCCCCCCC[C@@H](O)[C@H](CO)NC(=O)CC(CC(C)C)CC(C)C	76.3 µM	–	–	–	–	–	–	–
CCCCCCCCCCC(=O)N[C@@H](CO)[C@H](O)/C=C/CC(CC(C)C)CC(C)C	15.5 µM	22.4 µM	10.2 µM	Dose-dependent effect	16.3 µM	45.4 µM	Dose-dependent effect	Activity (SUP-T1 [3]): 75.15%; Activity (SUP-T1 [4]): 66.16%
CCCCCCCCCCCCC/C=C/[C@@H](O)[C@H](CO)NC(C)=O (stereo in doubt; 1)	–	35.4 µM	49.2 µM	Dose-dependent effect	45.4 µM	66.5 µM	Dose-dependent effect	Activity (SUP-T1 [6]): 56.14%; IC50 (SUP-T1 [1]; sup-t1): 41.4 µM; Activity (SUP-T1 [7]): 42.33%
CCCCCCCCCC/C=C/[C@@H](O)[C@H](CO)NC(=O)CC(CC(C)C)CC(C)C	29.1 µM	–	–	–	–	–	–	–
CCCCCCCCCCCCC/C=C/[C@@H](O)[C@H](CO)NC(=O)CCCCC	48 µM	–	–	–	–	–	–	–
CCCCCC(=O)N[C@@H](CO)[C@H](O)/C=C/CC(CC(C)C)CC(C)C	52.9 µM	–	–	–	–	–	–	–
